ChEMBL document CHEMBL4808195, “Discovery of heterocyclic substituted dihydropyrazoles as potent anticancer agents” (Bioorg Med Chem Lett, 2021)
Calls of active or inactive are those of the source. No cut-off for these calls is given here.

Assays:
[1] = test system: HCC1806; assay: Anticancer activity against human HCC1806 cells assessed as inhibition of cell proliferation; type: functional, cell-based
[2] = test system: HCT-116; assay: Anticancer activity against human HCT-116 cells assessed as inhibition of cell proliferation; type: functional, cell-based
[3] = test system: HCC1806; assay: Cell cycle arrest in human HCC1806 cells assessed as decrease in cell population at G1 phase at 2.5 to 5 uM measured after 12 hrs by flowcytometry method; type: functional, cell-based; settings: dose 2.5-5 µM
Summary of the method: (§1)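 HCC1806 cells were treated with the compound for 12 h. Cell-cycle distribution was determined by flow cytometry, and the phase fractions were quantified from experimental duplicates with SD.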

[4] = test system: A549; assay: Anticancer activity against human A549 cells assessed as inhibition of cell proliferation; type: functional, cell-based
[5] = test system: HCC1806; assay: Cell cycle arrest in human HCC1806 cells assessed as decrease in cell population at S phase at 2.5 to 5 uM measured after 12 hrs by flowcytometry method; type: functional, cell-based; settings: dose 2.5-5 µM; summary of the method: as §1
[6] = test system: HCC1806; assay: Cell cycle arrest in human HCC1806 cells assessed as increase in cell population at G2/M phase at 2.5 to 5 uM measured after 12 hrs by flowcytometry method; type: functional, cell-based; settings: dose 2.5-5 µM; summary of the method: as §1
[7] = test system: NCI-H1975; assay: Anticancer activity against human NCI-H1975 cells assessed as inhibition of cell growth at 10 uM measured by SRB method; type: functional
[8] = test system: HCC1806; assay: Anticancer activity against human HCC1806 cells assessed as inhibition of cell growth at 10 uM measured by SRB method; type: functional
[9] = test system: HeLa; assay: Anticancer activity against human HeLa cells assessed as inhibition of cell proliferation; type: functional, cell-based
[10] = test system: HCC1806; assay: Anticancer activity against human HCC1806 cells assessed as inhibition of cell proliferation at 2 to 10 uM measured after 48 hrs by SRB assay; type: functional, cell-based; settings: dose 2-10 µM
Summary of the method: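 HCC1806 cells were exposed to the compound for 24, 48 and 72 h. Proliferation inhibition rate was read by SRB assay at each time point. Experimental triplicates, shown with SD.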

[11] = test system: HCC1806; assay: Cell cycle arrest in human HCC1806 cells assessed as increase in p21 accumulation at 2.5 to 5 uM measured after 12 hrs by western blot assay; type: functional, cell-based; settings: dose 2.5-5 µM
Summary of the method: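 HCC1806 cells were exposed to the compound for 12 h. p21 protein level was detected by immunoblotting, with β-actin as the loading control.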

[12] = test system: MDA-MB-231; assay: Anticancer activity against human MDA-MB-231 cells assessed as inhibition of cell growth at 10 uM measured by SRB method; type: functional

IC50 [1]: 2990 nM
IC50 [2]: 3.6 µM
IC50 [4]: 3.6 µM
IC50 [9]: 3000 nM
Compound: CN1CCN(c2ccc(C3=NN(S(=O)(=O)c4ccc(C#N)cc4)C(c4ccc(N(C)C)cc4)C3)cc2)CC1 (configuration not stated)
Activity [3]: Active
Activity [5]: Active
Activity [6]: Active
inhibition at 10 µM [7]: 100%
inhibition at 10 µM [8]: 99.8%
Activity [10]: Active
Activity [11]: Active
inhibition at 10 µM [12]: 99.8%
